High-throughput results deposited in PubChem BioAssay by several laboratories.
RanGTP-Imp inh: inhibitors of RanGTP-importin-beta interaction, primary screen, biochemical, FRET, CFP-Ran, YFP-importin-beta, homogeneous; inhibition, % (test concentration not listed); AID 2216; 1.1% of 300,000 active; cell-free CFP-Ran/YFP-importin-beta FRET ratio;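 active = more than half of the replicate wells show a fall in the fluorescence ratio signal beyond about 16%, limit read from the data, passing the limit was not always enough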;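 also: 0% = DMSO wells and 100% = Ran loaded with GDP instead of GTP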
Calpain2 inh: calpain II (pig) inhibition; 0.37% of 220,000 active; inhibition, % at 16 µM; purified calpain II, fluorogenic peptide substrate, 30 min;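 active = inhibition above about 50%, limit read from the data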
FAS-TE inh: blocks the thioesterase domain of human fatty acid synthase | P49327 | inhibition, % at 15 µM | 0.67% of 360,000 active | AID 602261 | recombinant FAS-TE, OMFH fluorogenic substrate, fluorescence endpoint;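 active = compounds whose normalised, plate-corrected inhibition of enzyme fluorescence in the single-dose primary screen is 50% or more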;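 also: 0% = DMSO with enzyme and 100% = substrate without enzyme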
Target sequence (P49327 whole entry, looked up, the tested form may be a part): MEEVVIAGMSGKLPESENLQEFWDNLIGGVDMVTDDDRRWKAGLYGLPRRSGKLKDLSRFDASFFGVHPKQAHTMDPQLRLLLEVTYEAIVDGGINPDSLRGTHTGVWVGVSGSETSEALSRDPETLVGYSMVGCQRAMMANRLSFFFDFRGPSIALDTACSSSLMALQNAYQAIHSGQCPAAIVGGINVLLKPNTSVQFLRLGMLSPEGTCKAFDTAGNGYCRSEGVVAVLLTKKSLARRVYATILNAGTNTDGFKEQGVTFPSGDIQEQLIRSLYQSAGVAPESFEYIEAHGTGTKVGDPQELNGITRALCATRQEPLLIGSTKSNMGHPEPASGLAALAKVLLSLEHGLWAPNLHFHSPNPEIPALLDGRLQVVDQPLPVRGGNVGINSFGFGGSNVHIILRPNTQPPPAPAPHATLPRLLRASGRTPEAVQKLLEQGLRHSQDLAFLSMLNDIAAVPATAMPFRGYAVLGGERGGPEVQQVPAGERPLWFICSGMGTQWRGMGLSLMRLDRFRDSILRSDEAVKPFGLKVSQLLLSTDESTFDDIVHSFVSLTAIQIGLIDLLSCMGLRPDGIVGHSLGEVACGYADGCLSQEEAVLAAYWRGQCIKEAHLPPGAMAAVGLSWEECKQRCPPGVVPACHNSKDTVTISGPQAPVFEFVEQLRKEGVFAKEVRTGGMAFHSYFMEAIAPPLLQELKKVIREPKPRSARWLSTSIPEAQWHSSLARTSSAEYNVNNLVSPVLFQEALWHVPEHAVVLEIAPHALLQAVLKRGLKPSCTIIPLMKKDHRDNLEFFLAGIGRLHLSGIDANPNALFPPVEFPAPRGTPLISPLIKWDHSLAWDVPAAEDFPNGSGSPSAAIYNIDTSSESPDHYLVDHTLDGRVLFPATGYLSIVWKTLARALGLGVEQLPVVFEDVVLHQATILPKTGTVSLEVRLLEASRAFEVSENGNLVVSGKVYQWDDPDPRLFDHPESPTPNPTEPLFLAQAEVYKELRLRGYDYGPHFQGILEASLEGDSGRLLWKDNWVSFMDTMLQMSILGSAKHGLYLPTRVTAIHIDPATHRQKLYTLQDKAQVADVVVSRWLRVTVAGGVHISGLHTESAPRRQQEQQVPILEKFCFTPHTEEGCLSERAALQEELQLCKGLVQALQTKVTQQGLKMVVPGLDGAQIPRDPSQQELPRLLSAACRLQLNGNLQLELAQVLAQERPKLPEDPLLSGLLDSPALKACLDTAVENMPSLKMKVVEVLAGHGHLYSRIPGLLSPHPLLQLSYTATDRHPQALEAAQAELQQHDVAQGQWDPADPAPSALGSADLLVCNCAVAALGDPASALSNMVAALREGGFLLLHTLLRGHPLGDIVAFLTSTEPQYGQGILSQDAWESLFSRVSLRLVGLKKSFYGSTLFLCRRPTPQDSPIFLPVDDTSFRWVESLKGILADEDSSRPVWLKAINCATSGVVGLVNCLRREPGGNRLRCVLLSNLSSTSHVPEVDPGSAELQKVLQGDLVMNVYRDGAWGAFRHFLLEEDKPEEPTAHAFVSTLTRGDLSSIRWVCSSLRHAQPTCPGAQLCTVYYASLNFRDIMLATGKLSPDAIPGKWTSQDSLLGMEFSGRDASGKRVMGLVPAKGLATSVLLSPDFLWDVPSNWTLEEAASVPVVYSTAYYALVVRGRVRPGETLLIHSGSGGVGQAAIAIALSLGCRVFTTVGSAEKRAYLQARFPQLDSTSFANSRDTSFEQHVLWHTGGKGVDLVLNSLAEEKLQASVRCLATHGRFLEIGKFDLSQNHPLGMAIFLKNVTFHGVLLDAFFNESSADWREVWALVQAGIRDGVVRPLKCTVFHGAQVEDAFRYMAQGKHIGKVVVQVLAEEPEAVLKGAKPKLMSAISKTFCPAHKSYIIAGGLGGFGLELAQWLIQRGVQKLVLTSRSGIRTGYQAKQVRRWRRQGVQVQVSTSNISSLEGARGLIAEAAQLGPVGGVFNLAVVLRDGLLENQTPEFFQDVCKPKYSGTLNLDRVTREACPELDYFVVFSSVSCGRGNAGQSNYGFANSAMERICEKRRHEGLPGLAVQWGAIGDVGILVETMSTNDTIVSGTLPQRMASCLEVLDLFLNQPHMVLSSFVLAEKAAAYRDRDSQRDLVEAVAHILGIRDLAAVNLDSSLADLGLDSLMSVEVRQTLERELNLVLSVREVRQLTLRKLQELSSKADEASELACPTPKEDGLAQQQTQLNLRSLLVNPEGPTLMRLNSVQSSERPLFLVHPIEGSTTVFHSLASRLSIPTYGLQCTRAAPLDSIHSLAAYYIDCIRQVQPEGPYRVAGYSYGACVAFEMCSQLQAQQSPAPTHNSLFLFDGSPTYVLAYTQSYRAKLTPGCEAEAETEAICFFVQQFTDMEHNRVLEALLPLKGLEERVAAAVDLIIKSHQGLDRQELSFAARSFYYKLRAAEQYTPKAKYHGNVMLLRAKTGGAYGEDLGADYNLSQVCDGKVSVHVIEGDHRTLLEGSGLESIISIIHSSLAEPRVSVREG
Runt-CBFb FRET: Runt domain-CBFb interaction inhibition. Q01196+Q13951. Cerulean-Runt/Venus-CBFb FRET ratio 530/480, 1 h. inhibition, % at 20 µM. 0.46% of 220,000 active. AID 1496;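 active = inhibition over about 50% at 20 µM in the single-dose screen, limit read from the data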;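 also: 0% = DMSO wells and 100% = excess unlabeled CBFb competitor control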
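Assay system: Cerulean-Runt domain / Medium: Tris 50 mM pH 7.5, KCl, K2SO4, 0.01% BSA / Timing: protein complex preformed 1 h, compound exposure 1 h, room temperature, dark / Measured by: FRET, excitation 422 nm, emission at 530 and 480 nm / Evaluation: loss of energy transfer signal / Control set: 5 µM unlabeled CBFb as full-inhibition high control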
Runt-SMMHC FRET: inhibitors of human RUNX1 Runt domain binding to CBFb-SMMHC. Q01196+Q13951. Cerulean-Runt/Venus-CBFb-SMMHC FRET ratio 530/480, 1 h. inhibition, % at 20 µM. 0.74% of 220,000 active. AID 1434;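 active = mean inhibition across duplicate retests at 20 µM reaching about 50%, limit read from the data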;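 also: 0% = DMSO wells and 100% = wells with excess untagged CBFb-SMMHC; inhibitors lower the FRET ratio by blocking Runt binding to CBFb-SMMHC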
YIC FRET counter: counter-screen: alters YIC FRET probe signal. AID 435026. shares compounds with RanGTP-Imp inh. 40% of 1,000 active. IC50, µM. Purified YIC probe, intramolecular FRET ratio YFP/CFP;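 active = fitted half-maximal inhibitory concentration no more than tenfold above the top dose tested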
Numbers without * were called inactive; i = inactive; ? = inconclusive; . = no result shown. The list is not random: actives were taken first. Their share in the collection is about 2.1%.

SMILES	RanGTP-Imp inh	Calpain2 inh	FAS-TE inh	Runt-CBFb FRET	Runt-SMMHC FRET	YIC FRET counter
Cc1ccc(NC(=O)C2CCN(S(=O)(=O)c3ccc(Cl)c(C(F)(F)F)c3)CC2)nc1	20.1*	.	-6.8	.	.	>50
CCc1nnc(NC(=O)c2c(C)nn(-c3ccccc3)c2Cl)s1	20.1*	0.5	-5.0	-1.5	-1.1	>50
CC(=O)Oc1ccc(C(=O)NCc2ccc3c(c2)OCO3)cc1	-1.6	.	-1.5	.	.	.
COc1ccccc1NC(=O)c1cc2ccccc2nc1C	22.6*	-18.5	-4.0	-0.3	0.7	>50
COC(=O)C1=CN(Cc2ccc(OC)c(OC)c2)C=C(C(=O)OC)C1c1ccccc1F	28.2*	.	12.8	.	.	11.1*
O=C(c1ccccc1)c1cc2ccccc2oc1=O	-0.9	.	-4.8	.	.	.
N#Cc1c2ncn(CC(=O)c3ccc(Br)cc3)c(=O)c2c2n1CCC2	16.1*	-23.4	9.7	-5.0	-0.9	>50
COc1ccc(C(=O)/C=C(\C)NCc2ccc3c(c2)OCO3)cc1	23.6*	18.4	4.9	-2.4	-2.7	>50
Cc1ccnc(NC(=O)CN2C(=O)NC(C)(c3ccc4ccccc4c3)C2=O)c1 (stereo unspecified)	.	.	-1.0	.	.	.
C=CCOC(=O)COc1ccc2c(C)c(C)c(=O)oc2c1	?	-185.0	17.9	-4.1	-0.2	.
COc1cc(OC)cc(C(=O)NCCNc2nc3cc(C)cc(C)c3cc2C#N)c1	17.7*	.	12.8	.	.	20.8*
CCc1ccccc1N(CC(=O)NCc1ccco1)C(=O)CCC(=O)Nc1nccs1	21.8*	.	5.3	.	.	>50
CCOC(=O)C1=C(N)OC2=C(C(=O)CCC2)C1c1sccc1C (stereo unspecified)	23.2*	20.7	1.1	-2.3	-2.6	>50
CCN1CCN(c2cc(=O)n(Cc3ccc(F)cc3)c(=O)[nH]2)CC1	28.8*	-22.1	-7.1	-78.7	-6.1	>50
Cc1cccc(NC(=O)Cn2cnc3c(oc4ccccc43)c2=O)c1	1.6	-16.9	-5.6	2.7	1.0	.
O=c1[nH]c2c(s1)C(c1ccco1)C1C3CCC(C3)C1S2 (stereo unspecified)	24.3*	29.3	8.4	7.7	4.1	>50
O=C1Nc2ccc(S(=O)(=O)NCC3CCCO3)c3cccc1c23 (stereo unspecified)	-2.8	i	-2.8	15.8	21.5	.
COc1ccc2cc(C3CC(c4ccco4)=NN3S(C)(=O)=O)c(Cl)nc2c1 (stereo unspecified)	-5.2	-11.3	-3.4	29.9	-4.5	.
COc1cccc(C(=O)/C=C/Nc2cc(C)ccc2O)c1	30.0*	13.6	10.5	-5.9	-31.6	>50
CC(NC(=O)c1cc(S(=O)(=O)N2CCCC2)ccc1Cl)c1ccccn1 (stereo unspecified)	.	.	-7.9	.	.	.
CCCCCCc1cc2cc(/C(N)=N/NC(=O)c3ccncc3)c(=O)oc2cc1O	.	.	-71.2	.	.	.
CCN(CC)Cc1c(O)c(Cl)cc2c3c(c(=O)oc12)CCCC3	47.7*	i	3.1	107.0*	70.3	23.1*
CCc1ccc(NC(=O)CCc2nc3ccccc3[nH]2)cc1	1.8	-10.7	-4.6	-1.4	-1.9	.
N#Cc1c2n(c3c(=O)n(CC(=O)c4ccc(Br)cc4)cnc13)CCCC2	-3.4	-21.1	10.5	-2.0	1.8	.
CCOC(=O)N1CCN(c2cc(=O)n(C3CCCCC3)c(=O)[nH]2)CC1	18.8*	5.3	-2.4	5.0	-0.6	>50
SMILES	RanGTP-Imp inh	Calpain2 inh	FAS-TE inh	Runt-CBFb FRET	Runt-SMMHC FRET	YIC FRET counter
CCOc1ccc2nc(SCC(=O)NCc3ccc4c(c3)OCO4)[nH]c2c1	29.7*	-10.4	-4.9	2.0	4.4	>50
O=C1[C@@H]2[C@H](Cc3ccc(O)cc3)N[C@]3(C(=O)Nc4ccccc43)[C@@H]2C(=O)N1c1ccc(F)cc1	?	8.9	-0.7	0.2	0.7	.
CN(CCOc1ccccc1)CC(=O)Nc1ccc(Cl)cc1[N+](=O)[O-]	35.2*	36.3	35.7	-3.0	-98.8	>50
Cn1nc(C(C)(C)C)cc1C(=O)N1CCCCC1c1cc(C(=O)N2CCOCC2)no1 (stereo unspecified)	.	.	-7.1	.	.	.
Cc1cccn2c(=O)c(C=O)c(N3CC(C)OC(C)C3)nc12 (stereo unspecified)	0.0	-11.6	-3.0	1.8	-6.5	.
Cc1c(C)c2cc(Cl)c(O)c(CN(C)C)c2oc1=O	33.3*	i	-7.2	92.5*	81.4*	29.1*
COCCn1c(=N)c(C(=O)NCc2ccco2)cc2c(=O)n3ccccc3nc21	.	i	-5.0	11.1	41.0	.
CNS(=O)(=O)c1cccc(C(=O)NNC(=O)c2ccc(COc3ccccc3)cc2)c1	-1.5	.	-0.5	.	.	.
CCCc1n(CC(O)COCc2ccccc2)c2ccccc2[n+]1C (stereo unspecified)	35.1*	10.8	-11.2	-8.4	12.8	>50
O=[N+]([O-])c1cccc(-c2n[nH]c(=S)n2-c2ccc(Br)cc2)c1	22.7*	7.6	5.2	1.2	12.6	>50
N#C/C(=C\N1CCN(Cc2ccc3c(c2)OCO3)CC1)c1nc2ccccc2s1	20.0*	-12.6	-1.9	0.4	3.0	>50
COc1ccc(S(=O)(=O)N(CC(=O)NN=C2CCN(C)CC2)c2cc(Cl)ccc2OC)cc1OC	-2.6	.	-2.7	.	.	.
CN(C)c1nc(-c2ccccc2)cc(C(F)(F)F)c1C#N	29.4*	-90.7	18.9	37.7	94.8*	10.4*
Cc1ccc2nc(N3CCN(C(=O)c4ccc(F)cc4)CC3)c(C#N)cc2c1	22.3*	.	-10.7	.	.	25.1*
NC(=O)c1ccc(OCC(F)(F)F)nc1	7.2	4.3	-6.5	-1.6	-1.2	.
COCCCNC(=O)/C(C#N)=C/c1c(N2CCN(c3ccccc3)CC2)nc2ccccn2c1=O	25.7*	.	-1.5	.	.	28.8*
CCC(=O)OCn1nnc2ccccc2c1=O	3.0	19.6	-3.8	-1.7	-4.8	.
NC(=O)c1ccccc1NC(=O)/C=C/c1ccc(Cl)cc1	22.7*	-29.0	-1.7	0.7	1.2	>50
COc1cc(-c2c(C(=O)c3ccccc3)[nH]c(N)c2C(N)=O)ccc1F	.	.	-12.0	.	.	.
O=C(c1ccc(F)cc1)c1cc2ccc(O)cc2oc1=O	37.2*	.	-1.6	.	.	13.4*
COC(=O)CCN1CCN(S(=O)(=O)c2ccc3c(c2)OCCO3)CC1	.	.	-4.5	.	.	.
CS(=O)(=O)N(CC(=O)NCCSCc1ccco1)c1ccc(Cl)cc1	16.4*	-24.3	-4.2	3.1	-0.9	>50
CN(CC(=O)Nc1cccc2ccccc12)C(=O)c1ccc(F)cc1F	.	.	0.3	.	.	.
O=C(CN1C(=O)NC2(CCCC2)C1=O)Nc1nc2c(F)cc(F)cc2s1	19.7*	.	-1.0	.	.	>50
Cc1cc(C)n(S(=O)(=O)c2ccccc2[N+](=O)[O-])n1	-1.3	.	-4.8	.	.	.
C/C(=N\NC(=S)NCCc1ccccc1)c1cccc(Br)c1	0.2	-9.0	37.8	2.8	-4.5	.
Cc1[nH]c2ccccc2c1/C=C/c1nc2ccccc2c(=O)n1CCO	16.9*	-33.1	5.3	-44.8	-10.5	9.01*
Cc1ccccc1NC(=S)N=Nc1c(O)n(C)c2ccc(S(=O)(=O)N3CCOCC3)cc12	1.9	-6.7	20.7	-3.4	-9.1	.
O=C1c2ccncc2C(=O)N1Cc1cccc(Cl)c1	2.5	17.0	0.1	-2.8	-0.8	.
